Publication PMC6392825 (ChemistryOpen, 2019)
Values after ≈ are worked out from the molar mass of the structure shown.

Columns and labels:
[1] = Water solubility, shake flask method, 0.1 M phosphate buffer pH 6.8; assay type: physicochemical; settings: 37 °C, pH 6.8, aqueous buffer, thermodynamic from solid
[2] = Chemical antioxidant capacity, FRAP assay
HepG2 [3] = experiment: Cytotoxicity, mitochondrial activity; assay type: cell-based; settings: Homo sapiens, HepG2, 72 h, read-out: IC50 MTT
How it was run: (§1)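 Seeded at 20000 cells/well in DMEM and grown 24 h at 37 °C, 10% CO2. Medium was then replaced with serum-free medium holding test compound (25 mM DMSO stock) at various concentrations for 72 h, in triplicate; doxorubicin was the positive control. MTT (5 mg/mL stock in PBS) added for 2 h, formazan dissolved in DMSO, A570. IC50 derived from % surviving cells, reported as mean ± SD combined with SRB data.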

HT‐29 [4] = experiment: Cytotoxicity, mitochondrial activity; assay type: cell-based; settings: Homo sapiens, HT-29, 72 h, read-out: IC50 MTT
How it was run: as §1

Caco‐2 [5] = experiment: Cytotoxicity, mitochondrial activity; assay type: cell-based; settings: Homo sapiens, Caco-2, 72 h, read-out: IC50 MTT
How it was run: as §1

EA.hy926 [6] = experiment: Cytotoxicity, mitochondrial activity; assay type: cell-based; settings: Homo sapiens, EA.hy 926, 72 h, read-out: IC50 MTT
How it was run: as §1

HepG2 [7] = experiment: Cell growth inhibition, protein content; assay type: cell-based; settings: Homo sapiens, HepG2, 72 h, read-out: IC50 SRB
How it was run: (§2)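 Cell lines from ATCC, grown in DMEM+glutamax with 1% NEAA, 1% P/S and 10% FBS at 37 °C, 10% CO2. Seeded at 20000 cells/well for 24 h, then exposed to test compound (25 mM DMSO stock) for three days. Fixed with cold TCA for 1 h at 4 °C, stained 30 min with 0.4% SRB in 1% acetic acid, dissolved in 10 mM Tris, A490. Triplicate; IC50 given as mean ± SD combined with MTT data (n ≥ 3).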

HT‐29 [8] = experiment: Cell growth inhibition, protein content; assay type: cell-based; settings: Homo sapiens, HT-29, 72 h, read-out: IC50 SRB
How it was run: as §2

Caco‐2 [9] = experiment: Cell growth inhibition, protein content; assay type: cell-based; settings: Homo sapiens, Caco-2, 72 h, read-out: IC50 SRB
How it was run: as §2

EA.hy926 [10] = experiment: Cell growth inhibition, protein content; assay type: cell-based; settings: Homo sapiens, EA.hy 926, 72 h, read-out: IC50 SRB
How it was run: as §2

HepG2 [11] = experiment: Intracellular ROS assay; assay type: cell-based; settings: for change of intracellular ROS in words: HepG2, vs untreated control, 10 and 1 μM; for activity at 1 µM / activity at 10 µM: Homo sapiens, HepG2, read-out: Intracellular ROS, percentage compared to the untreated control cells (ROS/SRB)
How it was run: (§3)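 Cells seeded at 20000/well and grown 24 h at 37 °C, 10% CO2, then treated with test compound at 10 and 1 μM in serum-free medium. NAC and doxorubicin served as controls. After a PBS wash, cells were loaded with 20 μM DCFH-DA for 30 min, washed, and held 1 h in phenol red-free DMEM. Fluorescence read at ex 485/em 535 nm and normalized to SRB in the same well. Reported as % of untreated control, n ≥ 3, two-tailed t-test with unequal variances.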

HT‐29 [12] = experiment: Intracellular ROS assay; assay type: cell-based; settings: for activity at 1 µM / activity at 10 µM: Homo sapiens, HT-29, read-out: Intracellular ROS, percentage compared to the untreated control cells (ROS/SRB)
How it was run: as §3

Caco‐2 [13] = experiment: Intracellular ROS assay; assay type: cell-based; settings: for activity at 1 µM / activity at 10 µM: Homo sapiens, Caco-2, read-out: Intracellular ROS, percentage compared to the untreated control cells (ROS/SRB)
How it was run: as §3

EA.hy926 [14] = experiment: Intracellular ROS assay; assay type: cell-based; settings: for change of intracellular ROS in words: EA.hy926, vs untreated control, 10 and 1 μM; for activity at 1 µM / activity at 10 µM: Homo sapiens, EA.hy 926, read-out: Intracellular ROS, percentage compared to the untreated control cells (ROS/SRB)
How it was run: as §3

CHO‐K1 = experiment: Intracellular ROS assay; assay type: cell-based, Chinese hamster; settings: CHO‐K1, vs untreated control, 10 and 1 μM
How it was run: as §3

Row | Structure (SMILES) | solubility at 90 min [1] [µM] | solubility at 24 h [1] [µM] | IC50 (HepG2 [7]) [µM] | IC50 (Caco‐2 [9]) [µM] | FRAP (Trolox equivalent per μM) [2] [Trolox equivalent per μM] | FRAP (curcumin equivalent per μM) [2] | IC50 (HepG2 [3]) [µM] | IC50 (HT‐29 [4]) [µM] | IC50 (Caco‐2 [5]) [µM] | IC50 (EA.hy926 [6]) [µM] | IC50 (HT‐29 [8]) [µM] | IC50 (EA.hy926 [10]) [µM] | activity at 1 µM (HepG2 [11]) [%] | activity at 10 µM (HepG2 [11]) [%] | activity at 1 µM (HT‐29 [12]) [%] | activity at 10 µM (HT‐29 [12]) [%] | activity at 1 µM (Caco‐2 [13]) [%] | activity at 10 µM (Caco‐2 [13]) [%] | activity at 1 µM (EA.hy926 [14]) [%] | activity at 10 µM (EA.hy926 [14]) [%] | other results
1 | COc1cc(/C=C/c2cc(/C=C/c3ccncc3)[nH]n2)ccc1O [4 b, 2‐Methoxy‐4‐{(E)‐2‐[5‐((E)‐2‐(pyridin‐4‐yl)vinyl)‐1H‐pyrazol‐3‐yl]vinyl}phenol] | 16.8 ± 1.6 (≈ 5.37 µg/mL) | 12.8 ± 1.4 (≈ 4.09 µg/mL) | 54.6 ± 0.3 | 46.5 ± 0.5 | 0.43 | 0.42 curcumin equivalent per μM | 56.7 ± 0.5 | 49 ± 0.7 | 39.3 ± 1.2 | 35.7 ± 0.1 | 47.4 ± 0.2 | 51.8 ± 0.3 | 135 ± 14.1 | 123 ± 11.4 | 111 ± 16.2 | 114 ± 12.3 | 106 ± 4.6 | 94.3 ± 6.7 | 86.9 ± 1.6 | 80.6 ± 6.8 | change of intracellular ROS in words (HepG2 [11]): significantly increased ROS production; change of intracellular ROS in words (EA.hy926 [14]): decreased intracellular ROS; change of intracellular ROS in words (CHO‐K1): significantly increased ROS
2 | COc1cc(/C=C/C(=O)/C=C(O)/C=C/c2ccnc3ccccc23)ccc1O [3 d, (1E,4Z,6E)‐5‐Hydroxy‐1‐(4‐hydroxy‐3‐methoxyphenyl)‐7‐(quinolin‐4‐yl)hepta‐1,4,6‐triene‐3‐one] | 3.6 ± 1.1 (≈ 1.34 µg/mL) | 4.4 ± 1.3 (≈ 1.64 µg/mL) | 55.4 ± 0.3 | 40.8 ± 1.6 | 0.20 | 0.20 curcumin equivalent per μM | 44.8 ± 5.5 | 47 ± 1 | 46.3 ± 3.7 | 42.3 ± 1.2 | 47.2 ± 2.2 | 60.2 ± 10.4 | 90.7 ± 7.4 | 99.6 ± 11.7 | 71.3 ± 4.9 | 96.9 ± 8 | 94.2 ± 5 | 108 ± 4.4 | 95.6 ± 7 | 132 ± 6.5 | –
3 | O=C(/C=C(O)/C=C/c1ccccn1)/C=C/c1c[nH]c2ccccc12 [3 j, (1E,4Z,6E)‐5‐Hydroxy‐1‐(1H‐indol‐3‐yl)‐7‐(pyridin‐2‐yl)hepta‐1,4,6‐trien‐3‐one] | 10.7 ± 0.4 (≈ 3.39 µg/mL) | 7.9 ± 0.2 (≈ 2.5 µg/mL) | 34 ± 2.8 | 40.2 ± 1.9 | 0.16 | 0.15 curcumin equivalent per μM | 38.9 ± 0.8 | 33.8 ± 3.5 | 35.5 ± 0.4 | 1.4 ± 0.2 | 46 ± 3 | 3.7 ± 0.2 | 92.6 ± 6.5 | 96.6 ± 5.9 | 114 ± 15.5 | 102 ± 6.4 | 98.2 ± 2.6 | 84.9 ± 7 | 90.8 ± 2.4 | 111 ± 3.5 | –
4 | O=C(/C=C(O)/C=C/c1ccncc1)/C=C/c1c[nH]c2ccccc12 [3 i, (1E,4Z,6E)‐5‐Hydroxy‐1‐(1H‐indol‐3‐yl)‐7‐(pyridin‐4‐yl)hepta‐1,4,6‐trien‐3‐one] | 7.8 ± 0.1 (≈ 2.47 µg/mL) | 7.7 ± 0.6 (≈ 2.44 µg/mL) | > 75 | 29.8 ± 2.3 | 0.19 | 0.18 curcumin equivalent per μM | 48.5 ± 1.7 | 42 ± 1 | 47.1 ± 1.6 | 34.9 ± 1.3 | 64.2 ± 2.76 | > 75 | 125 ± 12 | 147 ± 12.8 | 73.3 ± 7.8 | 73.6 ± 5.3 | 101 ± 5.1 | 89.7 ± 8.9 | 106 ± 10.5 | 119 ± 2.9 | –
5 | O=C(/C=C(O)/C=C/c1ccc2ccccc2n1)/C=C/c1c[nH]c2ccccc12 [3 k, (1E,4Z,6E)‐5‐Hydroxy‐1‐(1H‐indol‐3‐yl)‐7‐(quinolin‐2‐yl)hepta‐1,4,6‐trien‐3‐one] | 8.1 ± 0.1 (≈ 2.97 µg/mL) | 9.6 ± 0.8 (≈ 3.52 µg/mL) | 54.1 ± 1 | 47.5 ± 0.2 | 0.20 | 0.19 curcumin equivalent per μM | 56.2 ± 1.6 | 42 ± 2 | 44.7 ± 2.1 | 38.3 ± 1.7 | 43.8 ± 0.9 | 53.2 ± 1.3 | 156 ± 13 | 197 ± 24.6 | 112 ± 10.8 | 116 ± 7.1 | 162 ± 21.7 | 168 ± 28.1 | 120 ± 9.2 | 126 ± 5.6 | –

Molecules with a lower IC50 (HepG2 [7]), results first:

Row | solubility at 90 min [1] [µM] | solubility at 24 h [1] [µM] | IC50 (HepG2 [7]) [µM] | IC50 (Caco‐2 [9]) [µM] | Structure (SMILES) | FRAP (Trolox equivalent per μM) [2] [Trolox equivalent per μM] | FRAP (curcumin equivalent per μM) [2] | IC50 (HepG2 [3]) [µM] | IC50 (HT‐29 [4]) [µM] | IC50 (Caco‐2 [5]) [µM] | IC50 (EA.hy926 [6]) [µM] | IC50 (HT‐29 [8]) [µM] | IC50 (EA.hy926 [10]) [µM] | activity at 1 µM (HepG2 [11]) [%] | activity at 10 µM (HepG2 [11]) [%] | activity at 1 µM (HT‐29 [12]) [%] | activity at 10 µM (HT‐29 [12]) [%] | activity at 1 µM (Caco‐2 [13]) [%] | activity at 10 µM (Caco‐2 [13]) [%] | activity at 1 µM (EA.hy926 [14]) [%] | activity at 10 µM (EA.hy926 [14]) [%] | other results
6 | – | – | 1.3 ± 0.3 | 9.2 ± 0.5 | COc1cccc2c1C(=O)c1c(O)c3c(c(O)c1C2=O)C[C@@](O)(C(=O)CO)C[C@@H]3O[C@H]1C[C@H](N)[C@H](O)[C@H](C)O1 [Dox, doxorubicin, reference compound] | – | – | 1.8 ± 0.1 | 4.8 ± 0.1 | 13 ± 0.5 | 4.1 ± 0.1 | 2.7 ± 0.1 | 3.4 ± 0.4 | 100 ± 4.1 | 119 ± 4.2 | 116 ± 1.7 | 126 ± 1.8 | 121 ± 9.4 | 112 ± 3.9 | 108 ± 6.2 | 125 ± 5.1 | change of intracellular ROS in words (HepG2 [11]): significant increase in ROS generation; change of intracellular ROS in words (HT‐29 [12]; HT‐29, vs untreated control, 10 and 1 μM): significant increase in ROS generation; change of intracellular ROS in words (Caco‐2 [13]; Caco‐2, vs untreated control, 10 and 1 μM): significant increase in ROS generation; change of intracellular ROS in words (EA.hy926 [14]): significant increase in ROS generation; change of intracellular ROS in words (CHO‐K1): significant increase in ROS generation
7 | 2.7 ± 0.1 (≈ 0.995 µg/mL) | – | 22.1 ± 2.6 | 39.1 ± 0.1 | COc1cc(/C=C/C(=O)CC(=O)/C=C/c2ccc(O)c(OC)c2)ccc1O [Cur, curcumin, reference compound] | 1.00 | – | 25.3 ± 0.9 | 43.4 ± 4.6 | 47.6 ± 1.5 | 46.8 ± 0.7 | 52.3 ± 3.8 | 58.4 ± 4.2 | 90.8 ± 12 | 101 ± 8.8 | 106 ± 8.4 | 86.5 ± 4.5 | 131 ± 3.6 | 115 ± 7.2 | 100 ± 7.7 | 97.6 ± 5.7 | –
8 | 9.9 ± 0.4 (≈ 3.2 µg/mL) | 11.6 ± 0.6 (≈ 3.75 µg/mL) | 20.6 ± 1.4 | 25.8 ± 1.1 | COc1cc(/C=C/C(=O)/C=C(O)/C=C/c2ccccn2)ccc1O [3 b, (1E,4Z,6E)‐5‐Hydroxy‐1‐(4‐hydroxy‐3‐methoxyphenyl)‐7‐(pyridin‐2‐yl)hepta‐1,4,6‐triene‐3‐one] | 0.41 | 0.40 curcumin equivalent per μM | 24.6 ± 4.8 | 34.3 ± 2.7 | 22.3 ± 0.9 | 1.1 ± 0.1 | 34.8 ± 1.2 | 3.1 | 108 ± 6.7 | 91.9 ± 9.2 | 80.8 ± 2.5 | 93.6 ± 3.1 | 92.7 ± 5.4 | 99.7 ± 6.2 | 100 ± 7 | 127 ± 4.9 | –
